Screening data from PubChem BioAssay.
Gli-Sufu block: Gli-Sufu pathway antagonism; Sufu-KO-LIGHT fibroblasts, Gli luciferase reporter luminescence; inhibition, % at 5 µM; 340,000 compounds, 0.74% hits; AID 588413;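 active = inhibition above about 55%, limit read from the data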;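 note: 0% = DMSO-treated cells and 100% = wells with medium but no cells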
697 NFkB inh: lowers PMA/ionomycin-induced NF-kB signal in 697 B cells. AID 435022. 697 B-cell NF-kB luciferase reporter, 16 h. 330,000 compounds, 0.33% hits. inhibition, % at 4 µM; in the data active = inhibition above about 35%
XBP1 UPR activ: activators of adaptive arm of unfolded protein response (XBP1) | CHO-XBP1 luciferase reporter, IRE1-XBP1 UPR activation, luminescence; percent of tunicamycin response, DMSO as zero | activation, % at 20 µM | AID 463104 | 330,000 compounds, 0.33% hits;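 active = versus positive control, 20 µM dose yields 30% or more activation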;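 note: 100% = tunicamycin at 10 µg/mL and 0% = DMSO only wells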
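Material: IRE1-XBP1 luciferase reporter CHO line / Quantity: one thousand reporter cells per well / Buffer or medium: F12 with 10% serum / Compound: 20 µM single concentration, DMSO 1% / Times: 6 h treatment, 37 °C / Detection: Steady-Glo luciferase glow luminescence, 10 min after reagent addition / Benchmarks: tunicamycin high, DMSO low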
Jurkat NFkB inh: inhibitors of the PMA/ionomycin-induced NF-kB reporter in Jurkat cells | 330,000 compounds, 0.53% hits | AID 435003 | inhibition, % at 4 µM | PMA/ionomycin-induced NF-kB luciferase reporter, luminescence; in the data active = inhibition above about 50%
CHOP inh: inhibitors of CHOP induction in ER stress response | 220,000 compounds, 3.8% hits | inhibition, % at 10 µM | AID 2732 | CHO-K1 CHOP-promoter luciferase, tunicamycin-induced, 15-18 h;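 active = compounds that reduced the stress-induced luciferase reporter signal by more than about 70% of percent inhibition, limit read from the data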;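 note: 0% = tunicamycin plus vehicle and 100% = wells without tunicamycin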
CHOP UPR activ: apoptotic UPR (CHOP) activation. CHO-CHOP luciferase reporter, luminescence; percent of tunicamycin response over DMSO baseline. activation, % at 10 µM. 330,000 compounds, 0.34% hits. AID 449763;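 active = at 10 µM dose, activation of 40% or more, normalized to positive control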;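 note: 100% = tunicamycin at 10 µg/mL and 0% = DMSO alone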
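Test system: CHO CHOP reporter cells. Input: 500 CHO-CHOP cells per well. Medium: F12 with 10% FBS. Technique: luciferase luminescence. Measure: percent activation relative to tunicamycin control. Dosing: 10 µM compound, 0.5% DMSO. Timing: 16-18 h cell attachment, then 6 h compound exposure, 37 °C.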
The depositor's hits bear a star; · = no result given. An excerpt weighted towards active compounds, which were near 3.9% of everything screened.

SMILES	Gli-Sufu block	697 NFkB inh	XBP1 UPR activ	Jurkat NFkB inh	CHOP inh	CHOP UPR activ
NS(=O)(=O)c1ccc(CCNC(=O)COC(=O)C2CCC2)cc1	-24.4	-8.3	-1.9	-13.6	·	-0.9
Fc1ccc(-c2nc(-c3cccs3)no2)cc1	-61.0	-127.4	3.5	-135.6	30.8	5.6
CC(C)c1ccc(CNc2ncccn2)cc1	-56.6	-62.5	1.4	-50.3	·	2.9
O=C(NC1CCCCC1)c1ccc(S(=O)(=O)NCc2ccco2)cc1	4.1	-7.8	1.8	-7.7	8.3	0.6
C#CC[N+]1(CC#Cc2ccccc2)CCCCC1	11.4	4.0	10.1	-7.3	43.0	0.9
CC(=O)NC(c1ccc(Cl)cc1)c1ccc2cccnc2c1O (centres undefined)	79.8*	·	·	·	·	·
CCc1c(C)nc(Nc2nc(C)c3ccc(OC)cc3n2)[nH]c1=O	-22.1	1.6	18.9	-46.6	0.2	2.6
O=C(Cc1ccccc1)Nc1ccnn1C1CCN(Cc2nccs2)CC1	36.8	11.9	-6.2	0.3	·	-0.6
O=C(NCCN1CCc2ccccc2C1)C1CC(=O)N(C2CCCC2)C1 (centres undefined)	3.2	1.6	-1.8	-8.5	88.6*	-0.1
CCOP(=O)(OCC)c1nc(-c2ccc(Cl)cc2)oc1NCc1ccccc1	1.1	1.0	-3.1	-4.4	91.7*	-1.8
O=C(O)c1ccccc1NC(c1ccccc1)c1ccc2cccnc2c1O (centres undefined)	-0.7	·	·	·	·	·
Cc1sc(NC(=O)/C=C/C(=O)O)c(C(N)=O)c1-c1ccc(C(C)(C)C)cc1	-4.9	-53.0	-1.0	-7.5	-7.7	0.1
CC(=O)C(Cl)C(=O)Nc1ccccc1 (centres undefined)	4.4	·	·	·	83.1*	·
Cc1ccc(COc2ccc(/C=N/NC(=O)c3nnn(-c4nonc4N)c3COc3ccc(F)cc3)cc2)cc1	-9.7	-14.7	15.8	-92.0	81.6*	13.5
CCCCc1nnc(NC(=O)c2ccc(OCc3c(C)noc3C)cc2)s1	12.3	-62.5	-0.6	4.1	·	-0.7
CCOC(=O)c1c(C)[nH]c(C)c1S(=O)(=O)N(C)CC(=O)Nc1cccc(C)n1	-14.7	-0.4	-3.2	-2.7	·	0.0
Cc1c(C(=O)NCc2ccc3c(c2)OCO3)oc2ccc(S(=O)(=O)N3CCC(C)CC3)cc12	13.5	-75.2	-1.1	11.3	44.3	3.0
Cc1cccc(NC(=O)C2C3CCCCC32)c1 (centres undefined)	-36.2	-38.3	2.9	-36.7	·	8.4
Cc1sc2ncnc(NCc3ccco3)c2c1C	6.6	-9.1	2.0	10.7	40.6	-0.9
CN(C)c1ccc(/C=C/c2ccc3ccccc3n2)cc1	28.3	·	·	·	77.8*	·
COc1ccc(-c2ccc(-c3noc(-c4ccco4)n3)c(OC)n2)cc1	-41.3	-20.5	2.0	-46.5	72.0*	0.0
CCNc1nc(Oc2ccc(Cl)cc2Cl)cc(C(F)(F)F)n1	8.7	-69.2	-0.9	-4.8	53.8	-1.9
N#Cc1c(C(F)(F)F)cc(C2CC2)nc1N1CCCC1	-0.3	6.5	-2.5	-4.3	83.1*	-2.0
COc1cccc(CN2CC(C(=O)NCCOc3cccnc3)CCC2=O)c1 (centres undefined)	-15.7	-4.2	-5.0	1.0	·	0.6
O=C(Nc1ccc(Cl)c([N+](=O)[O-])c1)Nc1nc2ccccc2s1	·	15.7	0.1	4.9	92.2*	1.8
CCc1sc(-c2c(C#N)c(N)nc3c2CCCCCC3)cc1[N+](=O)[O-]	11.6	8.7	1.1	-4.9	76.0*	1.4
COc1ccccc1CNC(=O)c1ccc2nc3[nH]c4ccccc4c3nc2c1	-6.6	-40.9	8.2	-17.4	99.6*	11.9
COc1ccc(C)cc1NC(=O)NNC(=O)C(C)Oc1ccc(F)cc1Cl (centres undefined)	0.3	12.5	-1.8	11.3	·	1.1
O=C(CNCC1CCCO1)Nc1ccccc1N1CCOCC1 (centres undefined)	3.2	13.2	0.3	10.8	-4.7	0.0
